Experimental data as given in PMC3461514 (The Journal of Cell Biology, 2012).
Ends that are not written are not given here.

Legend:
zebrafish embryos = experiment: Zebrafish dilated heart phenotype after San MO and cRNA coinjection; assay type: in vivo, Danio rerio (zebrafish); settings: 1 ng MO injected alone at one-cell stage, scored at 48 hpf
HUVEC = experiment: Immunofluorescence localization of HA-KRIT1 at EC-cell junctions; assay type: cell-based, human; settings: HA-tagged KRIT1 transfected HUVECs, 24 h, colocalization with VE-cadherin
How it was run: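 HUVECs in supplemented EC medium, nucleofected with HA-KRIT1 WT or L717,721A, plated on fibronectin-coated coverslips at ~90% confluence, grown 24 h; fixed 3.7% PFA 30 min, 0.2% Triton X-100 5 min, 10% goat serum block 1 h; mouse anti-HA plus rabbit anti-VE-cadherin 3 h RT, Alexa 488/568 secondaries 1 h; spinning-disk confocal, 40× oil, z-slices; ≥3 independent experiments.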

HUVECs = experiment: Myosin light chain phosphorylation; assay type: cell-based, human; settings: siRNA-resistant KRIT1 coexpressed with anti-KRIT1 siRNA in HUVECs, immunoblot
How it was run: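 HUVECs were kept in supplemented EC medium and nucleofected with anti-KRIT1 siRNA, alone or together with cDNA for WT or L717,721A KRIT1. Phospho-myosin light chain was then assessed by immunoblotting.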

KRIT1 FERM domain = KRIT1 FERM domain (Homo sapiens, UniProt O00522); assay type: binding; settings: GFP-KRIT1 F123 from HEK293 cell lysates, immunoblot
Sequence of KRIT1 FERM domain (O00522 420-734 limits assumed): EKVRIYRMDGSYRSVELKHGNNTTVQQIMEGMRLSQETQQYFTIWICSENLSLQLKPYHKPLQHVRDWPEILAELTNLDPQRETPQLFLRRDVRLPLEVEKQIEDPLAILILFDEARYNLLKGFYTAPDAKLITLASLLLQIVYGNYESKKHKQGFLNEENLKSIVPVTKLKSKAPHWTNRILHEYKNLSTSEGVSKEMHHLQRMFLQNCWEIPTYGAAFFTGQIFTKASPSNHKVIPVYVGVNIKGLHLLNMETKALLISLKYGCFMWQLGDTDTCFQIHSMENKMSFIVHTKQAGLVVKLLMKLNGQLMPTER

5′-TTGAAGTCTCACTTTTGTCTCCATG-3′ (morpholino, further chemistry not given here) [San MO]
heart dilation, zebrafish embryos (zebrafish embryos): 95%

KRIT1: HA-tagged full-length wild-type human KRIT1 expressed in HUVECs
localization at EC-cell junctions (HUVEC): localized at EC–cell junctions | effect on increased myosin light chain phosphorylation caused by KRIT1 silencing (HUVECs): reversed this effect

HEG1 C26 NAFA (SRHSCIFPGQYAPSAISDESRRRDYF; not fully specified)
KRIT1 binding (KRIT1 FERM domain): no effect on KRIT1 binding
